For 55 sequences, folding enthalpy and Tm results are on record in the array DNA melting data of Ke et al. (doi:10.1101/2024.01.08.574731).

The nature of series [1]: folding enthalpy; higher = less favourable; fluorescence melt of hairpins on a sequencing array, two-state fit. Conditions: sodium 0.088 M. The gist of the method:
(§1)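 Library hairpins on a sequenced MiSeq flow cell carried annealed Cy3 and quencher oligos, and their Cy3 fluorescence was imaged in 50 mM Na-HEPES pH 8.0 with 25 mM NaCl, in 2.5 °C steps up to 60 °C. Signals were normalised to Cy3 before quenching and to control constructs. Melting temperature and folding enthalpy were obtained from bootstrapped two-state fits, combined by inverse-variance weighting across four replicates, and the fitted temperatures were then raised by 9.35 °C to match UV melts.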

Series [2] can be described thus: melting temperature; fluorescence melt of hairpins on a sequencing array, two-state fit, raised by 9.35 °C to match UV melts. Conditions: sodium 0.088 M. A digest of the protocol:
as §1

For GCATCTACGAAAGTATGC (((..(((....)))))), in series [1], the folding enthalpy was -20.7 kcal/mol. The Tm in series [2] is 34.6 °C.
In the same order, the values of GCATCTGAAAAGATGC ((((((....)))))) are -32.6 kcal/mol and 64.7 °C.
For GCATGAACGAAAGTTTGC (((..(((....)))))), in that order: -20.5 kcal/mol and 33.9 °C.
For GCATGAGAAATCATGC ((((((....)))))), in that order: -38.7 kcal/mol and 56.4 °C.
In the case of GCATGAGGAAACTTATGC ((((.((....)).)))), in series [1], the folding enthalpy was -34.7 kcal/mol. Further, in series [2], the Tm was 44.2 °C.
For the sequence GCATGAGGAAACTTGTGC (((..((....))..))), in series [1], the folding enthalpy was -26.6 kcal/mol. Moreover, in series [2], the Tm amounted to 35.9 °C.
For GCATGCACGAAAGTGTGC (((..(((....)))))), in that order: -13.3 kcal/mol and 42.5 °C.
In the same order, the values of GCATGCGGAAACGCACAC (..((((....))))..) are -9.47 kcal/mol and 27.7 °C.
For GCATGGCGAAAGCAAGGC ((.(.((....)).).)), in that order: -17.2 kcal/mol and 49.5 °C.
As to GCATGGCGAAAGCAATGC ((((.((....)).)))), the folding enthalpy in series [1] was -30.6 kcal/mol. The Tm in series [2] stood at 64.8 °C.
In the same order, the values of GCATGGCGAAAGCAGTGC (((..((....))..))) are -19.7 kcal/mol and 56.5 °C.
In the same order, the values of GCATGGCGAAAGCCAAGC ((.((((....)))).)) are -17.6 kcal/mol and 61.6 °C.
For GCATGGCGAAAGCTCTGC (((..((....))..))), the folding enthalpy in series [1] is -18 kcal/mol. Also, in series [2], the Tm came out at 43.2 °C.
Take GCATGGGAAACCATGC ((((((....)))))): the folding enthalpy in series [1] was -34.4 kcal/mol. The Tm in series [2] was found to be 65.6 °C.
In the same order, the values of GCATGGGCGAAAGCCTGC (((..(((....)))))) are -16.3 kcal/mol and 48.7 °C.
For GCATGGGGAAACCCACAC (..((((....))))..), in that order: -14.2 kcal/mol and 29 °C.
With GCATGGGGAAACTCGTGC (((.(.(....).).))), the folding enthalpy in series [1] is -26.2 kcal/mol. Moreover, the Tm in series [2] is 41 °C.
For GCATGTACGAAAGTATGC (((..(((....)))))), in that order: -29.3 kcal/mol and 43.8 °C.
In the same order, the values of GCATGTCGAAAGACGTGC (((.(((....))).))) are -36.8 kcal/mol and 65.6 °C.
For the sequence GCATGTGGAAACACACGC ((.((((....)))).)), in series [1], the folding enthalpy was -25.8 kcal/mol. Moreover, in series [2], the Tm turned out to be 46 °C.
In the same order, the values of GCATGTGGAAACGCATGC (((((.(....).))))) are -44.7 kcal/mol and 55.9 °C.
For the sequence GCATGTGGAAACGTATGC ((((..(....)..)))), in series [1], the folding enthalpy was -26.3 kcal/mol. For the same sequence, the Tm in series [2] came out at 41 °C.
For GCATTACGAAAGTAGTGC (((.(((....))).))), in that order: -31.7 kcal/mol and 52.4 °C.
In the same order, the values of GCATTCCGAAAGGAGTGC (((.(((....))).))) are -40 kcal/mol and 58.4 °C.
For GCATTCGAAAGAAAATGC ((((((....)))..))), in that order: -24.8 kcal/mol and 34.6 °C.
In the case of GCATTCGGAAACGAATAC (.(((((....))))).), the folding enthalpy in series [1] was -19.8 kcal/mol. Further, in series [2], the Tm was found to be 37 °C.
For GCATTGCGAAAGCATCGC ((..(((....)))..)), in that order: -11.8 kcal/mol and 52.9 °C.
For GCATTGCGAAAGCATGGC ((..(((....)))..)), in that order: -19.9 kcal/mol and 45.8 °C.
On to GCATTGCGAAAGCCACGC ((.(.((....)).).)), for which, in series [1], the folding enthalpy is -8.66 kcal/mol. Besides, the Tm in series [2] came out at 38.2 °C.
For GCATTGCGAAAGCGCTGC (((..((....))..))), in that order: -18.8 kcal/mol and 45.7 °C.
As to GCATTGCGAAAGCGGTGC (((..((....))..))), the folding enthalpy in series [1] was -22.3 kcal/mol. Also, the Tm in series [2] amounted to 58.8 °C.
In the same order, the values of GCATTGCGAAAGCTATGC ((((.((....)).)))) are -38.9 kcal/mol and 62.5 °C.
For GCATTTGGAAACAAACGC ((.((((....)))).)), the folding enthalpy in series [1] is -30.1 kcal/mol. Besides, the Tm in series [2] came out at 37.2 °C.
For GCATTTGGAAACGAATGC (((((.(....).))))), in that order: -41.8 kcal/mol and 49 °C.
In the same order, the values of GCATTTTCGAAAGAATGC (((..(((....)))))) are -28.4 kcal/mol and 35.5 °C.
On to GCCAAACGAAAGTTCGGC (((.(((....))).))), for which, in series [1], the folding enthalpy is -36.8 kcal/mol. Also, in series [2], the Tm was determined as 51.3 °C.
For GCCAACACGAAAGTGGGC (((..(((....)))))), in that order: -24.9 kcal/mol and 52.7 °C.
In the same order, the values of GCCAACCCGAAAGGGGGC (((..(((....)))))) are -18.8 kcal/mol and 51.8 °C.
In the same order, the values of GCCAACCGAAAGGTGGGC (((.(((....))).))) are -40.6 kcal/mol and 68.4 °C.
In the case of GCCAACGAAAGTTAGGGC ((((((....)))..))), the folding enthalpy in series [1] is -23.5 kcal/mol. The Tm in series [2] was 46.6 °C.
For GCCAACGAAAGTTATGGC ((((((....)))..))), in that order: -30.7 kcal/mol and 45.7 °C.
For GCCAACGGAAACGTCAGC ((..(((....)))..)), in that order: -12.1 kcal/mol and 28.3 °C.
In the same order, the values of GCCAAGAAATTGGC (((((....))))) are -21.6 kcal/mol and 52.3 °C.
Take GCCAAGCCGAAAGGCGGC (((..(((....)))))): the folding enthalpy in series [1] was -16.1 kcal/mol. In addition, the Tm in series [2] came to 64.2 °C.
In the same order, the values of GCCAAGCGAAAGCCGGGC (((..((....))..))) are -22.4 kcal/mol and 57.7 °C.
In the same order, the values of GCCAAGCGAAAGCGGGGC (((..((....))..))) are -28.6 kcal/mol and 68.3 °C.
In the same order, the values of GCCAAGCGAAAGCGTTGC ((.(.((....)).).)) are -11.6 kcal/mol and 40.1 °C.
As to GCCAAGCGAAAGCTTTGC ((.((((....)))).)), the folding enthalpy in series [1] was -21.4 kcal/mol. The Tm in series [2] came out at 53.4 °C.
For GCCAAGGGAAACCCTAGC ((.(.((....)).).)), in that order: -17.6 kcal/mol and 28.8 °C.
With GCCAATGAAAATTGGC ((((((....)))))), the folding enthalpy in series [1] is -30.7 kcal/mol. Besides, the Tm in series [2] turned out to be 59.9 °C.
GCCAATGGAAACATTAGC ((.((((....)))).)): the folding enthalpy in series [1] was -17.4 kcal/mol. The Tm in series [2] stood at 32.1 °C.
In the same order, the values of GCCAATGGAAACGTTGGC (((((.(....).))))) are -49.3 kcal/mol and 53.7 °C.
In the same order, the values of GCCACCCGAAAGGGAGGC (((.(((....))).))) are -44.3 kcal/mol and 67.8 °C.
In the same order, the values of GCCACCCGAAAGGGGGC (((.(((....)))))) are -22.8 kcal/mol and 68.5 °C.
Take GCCACCGAAAGGTCAGGC ((((((....)))..))): the folding enthalpy in series [1] was -23.1 kcal/mol. In addition, in series [2], the Tm turned out to be 48.4 °C.
